Laboratory results taken from ChEMBL document CHEMBL1128437, “Derivatives of 17-phenyl-18,19,20-trinorprostaglandin F2 alpha isopropyl ester: potential antiglaucoma agents” (J Med Chem, 1995).
“And” between values parts separate entries of the source, which are not always exact repeats. Identical values can stand only once.

Assays:
Felis catus [1] = organism: Felis catus; assay: The mean area between curves for Intraocular Pressure (IOP) measured in treated and control eyes. The effect was tested in cats at a dose of 3.0 (ug/eye); type: functional
Method in brief: (§1)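 Domestic female cats, 2–3 kg, trained for IOP measurement. One eye received a topical drop (20 µL) of drug in 0.9% NaCl with 0.5% polysorbate 80; the other eye received vehicle. IOP was read by pneumatonometer under oxibuprocain local anaesthesia before dosing and at 1, 3, 6 and 23 h. The maximal treated-minus-control difference was taken. Area between curves is the treated-eye AUC minus control-eye AUC, per animal.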

Oryctolagus cuniculus [2] = organism: Oryctolagus cuniculus; assay: The mean area between curves for conjunctival hyperemia between treated and control eyes. The effect was tested in rabbit at a dose of 0.5 (ug/eye)
Felis catus [3] = organism: Felis catus; assay: The maximal difference in […] pupil diameter between treated and control eyes. The effect was tested in cats at a dose of 3.0 (ug/eye); type: functional
Method in brief: (§2)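 Trained female cats, 2–3 kg, were dosed unilaterally with one 20 µL topical drop of drug in 0.9% NaCl/0.5% polysorbate 80, with vehicle in the contralateral eye. Horizontal pupil diameter was measured with a millimetre ruler under constant 10 lux illumination before dosing and at 1, 3, 6 and 23 h. Reported as maximal treated–control difference or as area between curves, per animal.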

Felis catus [4] = organism: Felis catus; assay: The mean area between curves for pupil diameter between treated and control eyes. The effect was tested in cats at a dose of 3.0 (ug/eye); type: functional; method in brief: as §2
Oryctolagus cuniculus [5] = organism: Oryctolagus cuniculus; assay: The maximal difference in conjunctival hyperemia between treated and control eyes. The effect was tested in rabbit at a dose of 0.5 (ug/eye)
Felis catus [6] = organism: Felis catus; assay: The maximal difference in Intraocular Pressure (IOP) between treated and control eyes. The effect was tested in cats at a dose of 3.0 (ug/eye); type: functional; method in brief: as §1
Felis catus [7] = organism: Felis catus; assay: The mean ocular irritation in the treated eyes. An arbitrary scale of from 0 to 3 was used, 0 indicates absence of irritation and 3 complete closure of the lids. The effect was tested in cats at a dose of 3.0 (ug/eye); type: functional
Method in brief: (§3)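 Ocular irritation was scored in the treated eye of trained female cats, 2–3 kg. Drug was given as one topical 20 µL drop in 0.9% NaCl with 0.5% polysorbate 80. The contralateral eye got vehicle only.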

Felis catus [8] = organism: Felis catus; assay: The mean ocular irritation in the treated eyes. An arbitrary scale of from 0 to 3 was used, 0 indicates absence of irritation and 3 complete closure of the lids. The effect was tested in cats at a dose of 1.0 (ug/eye); type: functional; method in brief: as §3
Felis catus [9] = organism: Felis catus; assay: The mean area between curves for Intraocular Pressure (IOP) measured in treated and control eyes. The effect was tested in cats at a dose of 1.0 (ug/eye); type: functional; method in brief: as §1
Felis catus [10] = organism: Felis catus; assay: The maximal difference in Intraocular Pressure (IOP) between treated and control eyes. The effect was tested in cats at a dose of 1.0 (ug/eye); type: functional; method in brief: as §1
Felis catus [11] = organism: Felis catus; assay: The maximal difference in […] pupil diameter between treated and control eyes. The effect was tested in cats at a dose of 1.0 (ug/eye); type: functional; method in brief: as §2
Felis catus [12] = organism: Felis catus; assay: The mean area between curves for pupil diameter between treated and control eyes. The effect was tested in cats at a dose of 1.0 (ug/eye); type: functional; method in brief: as §2
Felis catus [13] = organism: Felis catus; assay: Concentration giving half-maximal contraction of the cat iris sphincter muscle was determined in vitro; type: functional
Method in brief: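 Compounds were tested as hydrolysed free acids on isolated cat iris sphincter in organ baths. Bath solution was bicarbonate physiological saline with glucose plus indomethacin 2.8 × 10⁻⁶ M, atropine 10⁻⁷ M and propranolol 10⁻⁶ M. Resting tension was 150 mg, with at least 30 min equilibration. Cumulative dosing was at 5–10 min intervals. Isometric contraction was normalised to each tissue's maximum, averaged over four preparations, and fitted with a Hill equation for EC50.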

Monkey [14] = assay: The maximal difference in Intraocular Pressure (IOP) measured in treated and control eyes. The effect was tested in monkey at a dose of 3.0 (ug/eye); type: functional, Cercopithecidae
Method in brief: (§4)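 Cynomolgus monkeys trained for IOP measurement were sedated with ketamine (2–3 mg/kg) for transport and seated in restraint chairs under oxibuprocain local anaesthesia. One eye received a 10 µL drop of drug in 0.9% NaCl/0.5% polysorbate 80; the fellow eye received vehicle. IOP was read by pneumatonometer calibrated for monkey eyes before dosing and at 1, 2, 4 and 6 h. Matched-pair t test, n = 6.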

Monkey [15] = assay: The mean area between curves for Intraocular Pressure (IOP) measured in treated and control eyes. The effect was tested in monkey at a dose of 3.0 (ug/eye); type: functional, Cercopithecidae; method in brief: as §4

Row | SMILES | I ABC (Felis catus [1]) | H ABC (Oryctolagus cuniculus [2]) | Pmax (Felis catus [3]) [mm] | P ABC (Felis catus [4]) | Hmax (Oryctolagus cuniculus [5]) | Imax (Felis catus [6]) [mmHg] | Irritation (Felis catus [7]) [arbitrary units] | Irritation (Felis catus [8]) [arbitrary units] | I ABC (Felis catus [9]) | Imax (Felis catus [10]) [mmHg] | Pmax (Felis catus [11]) [mm] | P ABC (Felis catus [12]) | EC50 (Felis catus [13]; Felis catus, Sphincter muscle) [nM] | EC50 (Felis catus [13]) | Imax (Monkey [14]) [mmHg] | I ABC (Monkey [15])
1 | CC(C)OC(=O)CCC/C=C\C[C@@H]1[C@@H](/C=C/[C@H](O)CCc2cccc(-c3ccco3)c2)[C@H](O)C[C@@H]1O | -8 | 0.4 | -0.3 | -5.7 | 0.3 | -1.2 | 0.4 |  |  |  |  |  |  |  |  | 
2 | CC(=O)c1cccc(CC[C@@H](O)/C=C/[C@@H]2[C@@H](C/C=C\CCCC(=O)OC(C)C)[C@@H](O)C[C@H]2O)c1 | -23.8 | -0.7 | < -0.7 | -1.4 | -0.3 | <-2.6 | 0.1 | 0.3 | -43.3 | -4 | 0.6 | 1.2 |  |  |  | 
3 | CC(C)OC(=O)CCC/C=C\C[C@@H]1[C@@H](/C=C/[C@H](O)CCc2cccc(-c3ccoc3)c2)[C@H](O)C[C@@H]1O | -16.3 | <1.6 | -1.3 | -13 | <0.5 | -3 | 0 |  |  |  |  |  |  |  |  | 
4 | O=C(O)CCC/C=C\C[C@@H]1[C@@H](/C=C/[C@H](O)CCc2ccc(Br)cc2)[C@H](O)C[C@@H]1O |  |  |  |  |  |  |  |  |  |  |  |  | 2100 |  |  | 
5 | O=C(O)CCC/C=C\C[C@@H]1[C@@H](/C=C/C(O)CCc2cccc(Br)c2)[C@H](O)C[C@@H]1O (stereo not given in full) |  |  |  |  |  |  |  |  |  |  |  |  |  | 33 nM and 4.9 nM |  | 
6 | O=C(O)CCC/C=C\C[C@@H]1[C@@H](/C=C/C(O)CCc2ccccc2)[C@H](O)C[C@@H]1O (stereo not given in full) |  |  |  |  |  |  |  |  |  |  |  |  | 0.71 |  |  | 
7 | Cc1ccc(CCC(O)/C=C/[C@@H]2[C@@H](C/C=C\CCCC(=O)O)[C@@H](O)C[C@H]2O)cc1 (stereo not given in full) |  |  |  |  |  |  |  |  |  |  |  |  | 40 |  |  | 
8 | CC(C)OC(=O)CCC/C=C\C[C@@H]1[C@@H](/C=C/[C@H](O)CCc2cccc(Br)c2)[C@H](O)C[C@@H]1O | -6.2 | <2 | < -5.3 | <-71 | <1.2 | -2 | 0 | 0 | 0.2 | <1.2 | < -3.8 | <-50.3 |  |  | -1.4 | -6
9 | Cc1ccc(CC[C@@H](O)/C=C/[C@@H]2[C@@H](C/C=C\CCCC(=O)OC(C)C)[C@@H](O)C[C@H]2O)cc1 | -10.8 | -0.2 | -0.2 | -0.2 | 0.2 | -1.8 | 0 |  |  |  |  |  |  |  |  | 
10 | CC(C)OC(=O)CCC/C=C\C[C@@H]1[C@@H](/C=C/[C@H](O)CCc2ccc(-c3cccs3)cc2)[C@H](O)C[C@@H]1O | 4.2 | 0.3 | 0 | 0 | 0.3 | -1.3 | 0.2 |  |  |  |  |  |  |  |  | 
11 | CC(C)OC(=O)CCC/C=C\C[C@@H]1[C@@H](/C=C/[C@@H](O)CCc2ccc(-c3cccs3)cc2)[C@H](O)C[C@@H]1O |  | 0 |  |  | 0.3 |  |  | 0.4 | -84 | <-4.2 | < -0.9 | -2.2 |  |  | <1.5 | 6.5
12 | CC(=O)c1cccc(CC[C@H](O)/C=C/[C@@H]2[C@@H](C/C=C\CCCC(=O)OC(C)C)[C@@H](O)C[C@H]2O)c1 |  | 0 |  |  | -0.1 |  |  | 1.3 | 7.1 | 0.7 | < -1.8 | <-30 |  |  | <-2.8 | <-12.3
13 | CC(C)OC(=O)CCC/C=C\C[C@@H]1[C@@H](/C=C/[C@H](O)CCc2ccc(-c3ccco3)cc2)[C@H](O)C[C@@H]1O | -25.8 | <1 | < -1.5 | <-10.6 | <0.5 | 2.5 | 0.2 |  |  |  |  |  |  |  |  | 
14 | CC(=O)c1ccc(CC[C@H](O)/C=C/[C@@H]2[C@@H](C/C=C\CCCC(=O)OC(C)C)[C@@H](O)C[C@H]2O)cc1 |  | -0.5 |  |  | -0.2 |  |  | 0 | -4.3 | -0.3 | 0.2 | 1.4 |  |  | <-2.3 | <-10
15 | CC(C)OC(=O)CCC/C=C\C[C@@H]1[C@@H](/C=C/[C@@H](O)CCc2cccc(-c3ccoc3)c2)[C@H](O)C[C@@H]1O | -24.4 | 1.3 | -1.3 | <-9.3 | <0.5 | -3 | 0.5 |  |  |  |  |  |  |  |  | 
16 | CC(C)OC(=O)CCC/C=C\C[C@@H]1[C@@H](/C=C/[C@@H](O)CCc2cccc(-c3cccs3)c2)[C@H](O)C[C@@H]1O | -10.3 | <2.6 | < -3.5 | <-28 | <0.9 | -1.2 | 0.3 | 0.1 | <-40 | <-3 | < -1.5 | -9.2 |  |  |  | 
17 | CC(C)OC(=O)CCC/C=C\C[C@@H]1[C@@H](/C=C/[C@H](O)CCc2ccc(-c3ccsc3)cc2)[C@H](O)C[C@@H]1O |  | -0.1 |  |  | -0.2 |  |  | 0 | -3.1 | -0.3 | < -0.7 | -1.8 |  |  |  | 
18 | CC(C)OC(=O)CCC/C=C\C[C@@H]1[C@@H](/C=C/[C@@H](O)CCc2cccc(-c3ccco3)c2)[C@H](O)C[C@@H]1O | 9.8 | 0.3 | -0.3 | -2.5 | <0.3 | 0.8 | 0.1 |  |  |  |  |  |  |  |  | 
